According to article PMC2857554 (Nature chemical biology, 2010):

What was measured:
[1] = system: PtK2 cells stably expressing HsMad2-EYFP; experiment: Mad2 kinetochore establishment assay; assay type: cell-based, Potorous tridactylus; conditions: 10 µM, NEB to NER
[2] = system: U2OS cells; experiment: Intracellular Aurora B kinase activity, immunoblot; assay type: cell-based; conditions: taxol and MG132, mitotic shake-off
[3] = system: U2OS cells; experiment: Mitotic escape assay; assay type: cell-based
[4] = system: U2OS cells with Plk4 overexpression; experiment: Proliferation assay of PLK4-overexpressing U2OS cells; assay type: cell-based; conditions: 48, 72, 96 hours
[5] = system: HCT116 cells; experiment: Proliferation assay; assay type: cell-based
[6] = system: Hela S3 or U2OS cells; experiment: Centrosome duplication in cycling cells; assay type: cell-based; conditions: 10 µM, 1 or 2 cell doublings
Outline: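 Hela S3 and U2OS cells on 12-mm coverslips were synchronized, then cycled in test compound or DMSO for one or two cell cycles. Mitotic spindles were stained for centrin, α-tubulin and DNA. The percentage of mitotic cells with fewer than 4 centrin dots was scored, counting 135–300 cells per arm. Results are mean ± SD from three independent experiments.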

[7] = system: hTERT-RPE1 cells; experiment: PARP cleavage immunoblot; assay type: cell-based; conditions: 25 µM
[8] = system: HCT116 cells; experiment: PARP cleavage immunoblot; assay type: cell-based
Outline: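 HCT116 cells in McCoy's 5A with 10% FBS were treated with test compound at a series of concentrations. Lysates were collected at 24, 48 and 72 h and immunoblotted for PARP cleavage.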

[9] = system: UTRM10 cells; experiment: Centriole overduplication under hydroxyurea; assay type: cell-based; conditions: 10 or 25 µM with hydroxyurea, 48 hours
Outline: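 UTRM10 cells co-treated for 48 h with hydroxyurea (4 mM) plus test compound (10 or 25 µM) or DMSO vehicle. Centrioles were scored by centrin immunostaining, with about 433–485 cells counted per condition. Results are mean ± SD of three independent experiments.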

[10] = system: MCF10A cells; experiment: PARP cleavage immunoblot; assay type: cell-based; conditions: 25 µM
[11] = system: U2OS H2B–GFP cells with Plk4 overexpression; experiment: Time-lapse of mitosis in cells with extra centrosomes; assay type: cell-based; conditions: extra centrosome containing cells
Outline: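 U2OS H2B–GFP cells with doxycycline-inducible Plk4 were blocked in thymidine for 18 h, then released into doxycycline (2 µg·ml−1) for 10 h. A second 18 h thymidine block followed, then release into medium for 6 h. Cells were treated with 5 µM test compound and imaged by time-lapse at 37°C, 5% CO2.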

[12] = biological target: Aurora B (Homo sapiens, UniProt Q96GD4); experiment: Lanthascreen in vitro assay on Aurora B; assay type: binding; conditions: in vitro assays
[13] = system: HCT116 cells; experiment: Colony outgrowth assay; assay type: cell-based; conditions: 5–10 µM, 10 days
[14] = system: Hela S3 cells expressing histone H2B-GFP; experiment: Mitotic escape, time-lapse, nocodazole arrest; assay type: cell-based; conditions: nocodazole-arrested cells
Outline: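 Hela S3 cells expressing H2B-GFP were treated with nocodazole with or without test compound. They were imaged in a heated chamber (37°C, 5% CO2), with DIC and GFP frames every 5 min across 5 z-planes. Mitotic exit was scored by nuclear envelope reassembly, counting 150 cells per population.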

[15] = system: UTRM10 cells expressing LAP-Mps1 M602Q; experiment: pHistone H3 immunoblot in cells expressing inhibitor-resistant Mps1; assay type: cell-based; conditions: thymidine/taxol arrest; VX-680 2 µM
[16] = system: mammalian cells; conditions: cited from earlier work
[17] = system: Mps1; conditions: cited from earlier work

Chain of Aurora B (Q96GD4 whole entry): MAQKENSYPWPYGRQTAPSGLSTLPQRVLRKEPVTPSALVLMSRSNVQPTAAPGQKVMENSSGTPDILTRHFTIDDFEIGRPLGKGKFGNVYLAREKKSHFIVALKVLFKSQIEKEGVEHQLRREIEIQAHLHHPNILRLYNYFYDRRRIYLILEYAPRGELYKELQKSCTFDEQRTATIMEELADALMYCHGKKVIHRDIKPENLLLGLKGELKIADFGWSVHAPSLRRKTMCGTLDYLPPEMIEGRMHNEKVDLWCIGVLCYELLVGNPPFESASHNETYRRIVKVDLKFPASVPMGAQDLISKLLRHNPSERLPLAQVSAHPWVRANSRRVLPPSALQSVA

| SMILES | less time spent in mitosis versus DMSO [1] | phosphorylation of Aurora B at Thr232 [2] | 4c pHistone H3 negative cells, flow cytometry ([3]; nocodazole-arrested cells) | cyclin B protein levels ([3]; thymidine/nocodazole arrest, 4 hrs inhibitor, reversed by MG132) | additional cytotoxicity versus parental U2OS [4] | cytotoxic concentrations [5] [µM] | mitotic cells containing less than 4 centrioles, versus vehicle [6] | apoptosis-associated PARP cleavage [7] | onset of PARP cleavage (apoptosis) [8] [h] | effect on centriole overduplication [9] | apoptosis-associated PARP cleavage [10] | decrease in time spent in mitosis [11] [fold] | activity against Aurora B in vitro [12] | cell viability and clonal survival [13] | time within which the majority of cells escape mitosis [14] [h] | hyperphosphorylation status of Mps1 (mobility shift) [2] | mitotic escape despite LAP-Mps1 M602Q [15] | effectiveness in mammalian cells [16] | inhibition of Mps1 kinase activity in S. cerevisiae [17] |
| --- | --- | --- | --- | --- | --- | --- | --- | --- | --- | --- | --- | --- | --- | --- | --- | --- | --- | --- | --- |
| COc1cc(N2CCC(O)CC2)ccc1Nc1cc(Nc2ccccc2S(=O)(=O)C(C)C)c2cc[nH]c2n1 [Mps1-IN-1] | roughly 40% | dose-dependent reduction | dose-dependent accumulation of 4c pHistone H3 negative cells | dropped with increasing concentration | no detectable additional cytotoxicity | 5 to 10 | no significant difference | little-to-no apoptosis-associated PARP cleavage | 48 | no effect | little-to-no apoptosis-associated PARP cleavage | 4 | does not exhibit activity against Aurora B | severe loss of cell viability and clonal survival | ≤ 1 | – | – | – | – |
| Cc1cc(Nc2cc(N3CCN(C)CC3)nc(Sc3ccc(NC(=O)C4CC4)cc3)n2)n[nH]1 [VX-680] | – | inhibited | – | – | – | – | – | – | – | – | – | – | – | – | – | did not adversely affect | still capable of executing an efficient mitotic escape | – | – |
| O=c1[nH]c2ccc(Br)cc2o1 [cincreasin] | – | – | – | – | – | – | – | – | – | – | – | – | – | – | – | – | – | ineffective | effective |
